Assay outcomes: PubChem BioAssay, several laboratories
NF-kB neuron act: compounds increasing NF-kB expression in human neuronal cells. NF-kB reporter expression; stronger effect = higher value. fold change at 12.5 µM. AID 1239. 190,000 tested, 1.6% active; in the data active = fold change above about 3.3
STAT3 act: STAT3 signaling activation. U3A cells, IL-6 STAT3-luciferase reporter, luminescence; 100% = signal with IL-6 EC80 alone. activation (% of control), % at 5.6 µM. 190,000 tested, 0.91% active. AID 871;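 active = activation above the screen-wide mean of compound activation plus 3 SD, cut at about 130% in these data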;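 note: 0% = background luminescence of wells with medium and substrate only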
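Test system: Human STAT1-deficient U3A cells with stable STAT3-luciferase reporter | Also added: Interleukin-6, 33 ng/mL | Timing: Compound pre-incubation 1 h before IL-6, then 6 h stimulation at 37 °C | Technique: Luciferase reporter luminescence | Read-out: Percent of IL-6-only median luminescence | Benchmarks: IL-6-only wells as 100% reference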
Pf gamet viab: inhibitors of late stage P. falciparum gametocyte viability. P. falciparum stage V gametocytes, ATP luminescence, 24 h. inhibition, % at 10.9 µM. 150,000 tested, 0.065% active. AID 743093;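 active = inhibition above the mean plus 3 SD of compounds within the control limits, set per campaign, cut at about 38% in these data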;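 note: 0% = DMSO wells and 100% = medium only without gametocytes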
STAT1 act: activators of IFN-gamma induced STAT1 signaling; AID 932; activation (% of control), % at 5.5 µM; NIH 3T3 STAT1-luciferase reporter, luminescence; 100% = IFN-gamma alone, no compound; 200,000 tested, 2.6% active;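 active = activation above the screen-wide mean activation plus 3 SD, cut at about 130% in these data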;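 note: raw ratio to IFN-gamma control signal so 100% means no change and 0% no light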
STAT1 inh: inhibitors of IFN-gamma induced STAT1 signaling; inhibition, % at 5.5 µM; NIH 3T3 STAT1-luciferase reporter, luminescence; AID 920; 200,000 tested, 0.35% active;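 active = inhibition above a set limit, the mean inhibition across all tested compounds plus 3 SD, cut at about 34% in these data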;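 note: 0% = IFN-gamma with DMSO and 100% = IFN-gamma with 300 µM nifuroxazide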
APP 5'UTR act: APP 5'UTR luciferase reporter activation | 190,000 tested, 1% active | activation, % at 2 µM | SH-SY5Y APP 5'UTR luciferase reporter, luminescence; zero percent = DMSO vehicle wells;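 active = activation above a set limit, based on mean plus 3 SD of controls, cut at about 140% in these data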
Active calls of the source: *. Hits are enriched below; roughly 3.9% of the tested compounds scored in any of these assays.

What do the screens show for `COc1cccc(Nc2nc3ccc(OC)cc3s2)c1`?
NF-kB neuron act: 4.7*; STAT3 act: 98; Pf gamet viab: -3; STAT1 act: 129*; STAT1 inh: -33; APP 5'UTR act: 195*

How did Cc1ccc2[nH]c(=O)c(COC(=O)c3cccs3)cc2c1 do in these assays?
NF-kB neuron act: 1.1; STAT3 act: 94; STAT1 act: 93; STAT1 inh: 7; APP 5'UTR act: 14

How did Cc1nc2sc(-c3ccccc3)cc2c(=O)n1-n1cccc1 do in these assays?
NF-kB neuron act: 1.1; STAT3 act: 101; STAT1 act: 145*; STAT1 inh: -49; APP 5'UTR act: 142*

Results for CCN(CC)C(=O)C(=O)c1cccn1-c1cccc(OC)c1C#N ?
NF-kB neuron act: 1.1; STAT3 act: 94; Pf gamet viab: -29; STAT1 act: 97; STAT1 inh: 1; APP 5'UTR act: 9

Results for Nc1c(-c2ccc(Cl)cc2)cnc2ncnn12 ?
NF-kB neuron act: 1; STAT3 act: 105; Pf gamet viab: -19; STAT1 act: 96; STAT1 inh: 5; APP 5'UTR act: 12

How did Cc1ccc(NC(=O)N2C(=O)C3(OCCO3)c3ccccc32)cc1 do in these assays?
NF-kB neuron act: 2.2; STAT3 act: 104; Pf gamet viab: -12; STAT1 act: 138*; STAT1 inh: -42; APP 5'UTR act: 91

Results for C/C(N)=C(/C#N)C(=O)COC(=O)c1cc(-c2ccc(Br)cc2)nc2ccccc12 ?
NF-kB neuron act: 3.6*; STAT3 act: 79; Pf gamet viab: -25; STAT1 act: 98; STAT1 inh: 2; APP 5'UTR act: -7

How did Cc1cccc(NC(=O)c2cnc3sccn3c2=O)c1 do in these assays?
NF-kB neuron act: 5.5*; STAT1 act: 124; STAT1 inh: -28; APP 5'UTR act: 167*

Results for COCn1c(-c2ccc(OC)c(OC)c2)nc2ccccc21 ?
NF-kB neuron act: 1.8; STAT3 act: 92; Pf gamet viab: -22; STAT1 act: 132*; STAT1 inh: -35; APP 5'UTR act: 73

How did COc1ccc(-c2cc(C(=O)NCc3cccs3)no2)cc1 do in these assays?
Pf gamet viab: -1

What do the screens show for `COC(=O)CCC(=O)NC(=S)Nc1ccccc1F`?
STAT3 act: 104; Pf gamet viab: -18; STAT1 act: 106; STAT1 inh: -6; APP 5'UTR act: -7

Results for Nc1c(-c2cccc(Cl)c2)cnn1-c1cccc(C(F)(F)F)c1 ?
NF-kB neuron act: 1; STAT3 act: 85; Pf gamet viab: -2; STAT1 act: 107; STAT1 inh: -8; APP 5'UTR act: 23

What do the screens show for `Cc1ccc(-c2cnn(-c3cccc([N+](=O)[O-])c3)c2N)cc1`?
NF-kB neuron act: 2.9; STAT3 act: 99; Pf gamet viab: 4; STAT1 act: 142*; STAT1 inh: -47; APP 5'UTR act: 96

How did O=C(NCCc1ccccc1C(F)(F)F)C1CCC(=O)N(CCCN2CCCC2=O)C1 (stereo not given) do in these assays?
Pf gamet viab: -2

Results for CC(C)(C)C(=O)CSc1nnc(Nc2ccccc2)s1 ?
NF-kB neuron act: 1.8; STAT3 act: 113; Pf gamet viab: -14; STAT1 act: 130*; STAT1 inh: -35; APP 5'UTR act: 16

How did Cc1cccc(NC(=O)C2C3C=CC(O3)C2C(=O)O)c1C (stereo not given) do in these assays?
Pf gamet viab: -19

What do the screens show for `Cc1cccc(CSc2cccc3cccnc23)c1`?
NF-kB neuron act: 3; STAT3 act: 115; STAT1 act: 146*; STAT1 inh: -51; APP 5'UTR act: -35

How did Cc1ccccc1S(=O)c1ccccc1C(=O)O (stereo not given) do in these assays?
Pf gamet viab: -15

What do the screens show for `Cc1cc(-c2ccc(N3CCOCC3)cc2)nc2ccccc12`?
NF-kB neuron act: 2.9; STAT3 act: 112; Pf gamet viab: 11; STAT1 act: 130*; STAT1 inh: -33; APP 5'UTR act: 90

Results for O=[N+]([O-])c1ccc(-c2cc(-c3ccc(Cl)cc3)n[nH]2)cc1 ?
NF-kB neuron act: 1.7; STAT3 act: 83; STAT1 act: 138*; STAT1 inh: -44; APP 5'UTR act: 9

How did Cc1nc(NC2=NCN(CCc3ccccc3)CN2)nc2c(C)cccc12 do in these assays?
STAT3 act: 158*; STAT1 act: 102; STAT1 inh: -2; APP 5'UTR act: 54

Results for CN=c1scc(C)n1/N=C/c1ccc(O)cc1O ?
NF-kB neuron act: 3.8*; STAT3 act: 52; Pf gamet viab: 23; STAT1 act: 49; STAT1 inh: 56*; APP 5'UTR act: 156*

Results for COC(=O)c1ccc(CN2CCCC(CCC(=O)NCc3ccc(C)o3)C2)cc1 (stereo not given) ?
NF-kB neuron act: 1; STAT3 act: 100; STAT1 act: 91; STAT1 inh: 8; APP 5'UTR act: 6

What do the screens show for `COc1ccc(-c2[nH]n(-c3ccc([N+](=O)[O-])cc3)c(=O)c2C=NCCN2CCNCC2)cc1`?
NF-kB neuron act: 1; STAT3 act: 106; STAT1 act: 95; STAT1 inh: 5; APP 5'UTR act: -14

Results for Cc1cc(CNC(=O)C2(C(F)(F)F)C/C(=C\Cc3ccccc3)CCCO2)nn1C (stereo not given) ?
Pf gamet viab: 11

Results for COc1ccc2nc(NC(=S)NC(=O)c3ccco3)sc2c1 ?
NF-kB neuron act: 2.2; STAT3 act: 97; Pf gamet viab: -16; STAT1 act: 146*; STAT1 inh: -53; APP 5'UTR act: 161*

How did O=C(COC(=O)CCc1nc2ccccc2s1)NCc1ccco1 do in these assays?
NF-kB neuron act: 1.1; STAT3 act: 98; STAT1 act: 100; STAT1 inh: 0; APP 5'UTR act: 22

Results for O=S(=O)(Cc1nc2ccccc2s1)c1ccccc1 ?
NF-kB neuron act: 2.2; STAT3 act: 115; Pf gamet viab: 13; STAT1 act: 138*; STAT1 inh: -42; APP 5'UTR act: 73

Results for O=C(O)c1ccc(N=NN2CCCCC2)cc1 ?
NF-kB neuron act: 1.9; STAT3 act: 98; Pf gamet viab: -2; STAT1 act: 135*; STAT1 inh: -40; APP 5'UTR act: 57

Results for CN(C)CCNC(=O)/C=C/c1cn(-c2ccccc2)nc1-c1cc2ccccc2oc1=O ?
NF-kB neuron act: 0.76; STAT3 act: 104; Pf gamet viab: -55; STAT1 act: 109; STAT1 inh: -11; APP 5'UTR act: -19

How did CCOC(=O)c1cnc2cc(-c3ccc(Br)cc3)nn2c1C do in these assays?
Pf gamet viab: 3

How did CCCOc1ccc(C(=O)Nc2ccc(C)cc2[N+](=O)[O-])cc1 do in these assays?
NF-kB neuron act: 1; STAT3 act: 93; STAT1 act: 110; STAT1 inh: -11; APP 5'UTR act: 0
